Experimental data: ChEMBL document CHEMBL1155225, “Investigation of functionally liver selective glucokinase activators for the treatment of type 2 diabetes” (J Med Chem, 2009)
Active and inactive are the calls of the source. No cut-off for these calls is given here.

How the values were obtained:
[1] = system: Mus musculus; assay: Reduction in glucose excursion in C57BL/6 mouse at 50 mg/kg, po in water administered 30 mins before glucose challenge measured at 0.5 hr postdose by oral glucose tolerance test; type: functional, C57BL6; set-up: scale not given: the % may be the effect or the level left
Outline: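 Normal C57BL6 mice dosed by oral gavage at 50 mg/kg, with water as vehicle. Oral glucose at 1 g/kg 30 min after dosing. Plasma glucose read by glucose meter at 0 h and at 0.5, 1, 2 and 4 h post-dose. Reported as % reduction from vehicle control at the stated time, with significance at p < 0.05 or the p-value given.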

[2] = Permeability at 5 to 10 uM at pH 4, 6.8 and 8 by PAMPA; conditions: pH 4, 6.8, 8, 10 µM
[3] = system: Mus musculus; assay: Reduction in glucose excursion in C57BL/6 mouse at 10 mg/kg, iv administered 30 mins before glucose challenge measured at 2 hrs postdose by oral glucose tolerance test; type: functional, C57BL6; set-up: scale not given: the % may be the effect or the level left
Outline: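 Normal C57BL6 mice, compound given IV at 10 mg/kg. Oral glucose at 1 g/kg 30 min after dosing. Plasma glucose read by glucose meter at 0 h and at 0.5, 1, 2 and 4 h post-dose. Reported as % reduction from vehicle control at the stated time, with significance at p < 0.05 or the p-value given.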

[4] = Metabolic stability in human liver microsomes assessed as half life; type: ADME, Microsome
Outline: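 Compound incubated at 1 μM with human liver microsomes plus selected cofactors (NADPH, UDPGA); clearance followed at 4 time points as % test compound remaining, giving half-life.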

[5] = target: T1, Hexokinase-4 (Homo sapiens) (UniProt P35557); assay: Activation of His-tagged human recombinant liver glucokinase expressed in Escherichia coli BL21 (DE3) assessed as drug level required for half-maximal activation; type: single protein
T1 sequence (whole entry): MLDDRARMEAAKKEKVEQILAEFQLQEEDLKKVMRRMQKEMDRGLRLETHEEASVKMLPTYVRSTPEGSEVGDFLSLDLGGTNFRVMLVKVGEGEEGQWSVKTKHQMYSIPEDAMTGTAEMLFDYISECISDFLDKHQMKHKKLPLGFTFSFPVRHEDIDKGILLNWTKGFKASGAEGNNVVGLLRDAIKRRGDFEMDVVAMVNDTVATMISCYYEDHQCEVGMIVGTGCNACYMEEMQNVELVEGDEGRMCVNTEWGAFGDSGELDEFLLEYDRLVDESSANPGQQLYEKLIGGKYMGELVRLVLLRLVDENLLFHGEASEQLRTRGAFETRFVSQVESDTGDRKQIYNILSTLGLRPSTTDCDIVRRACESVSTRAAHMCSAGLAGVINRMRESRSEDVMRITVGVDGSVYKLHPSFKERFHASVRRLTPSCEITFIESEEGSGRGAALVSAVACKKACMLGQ
Outline: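 Recombinant human liver GK (aa 17-466), His-tagged, expressed in E. coli BL21 Star (DE3), nickel affinity purified, tag cleaved (GPGSM left), then anion exchange and gel filtration to >95%.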

[6] = AUC (0 to 24 hrs) in C57BL/6 mouse plasma at 60 mg/kg; type: ADME, organism-based, C57BL6; set-up: time < 24 hr, dose 60 mg/kg
Outline: (§1)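 Normal male-unspecified C57BL6 mice given a single 60 mg/kg dose; plasma, liver, pancreas and muscle sampled over 0-24 h, 3 animals with samples pooled for analysis; Cmax (μM) and AUC0-24h (μM*h) of parent drug reported.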

[7] = system: Mus musculus; assay: Antidiabetic activity in po dosed high fat diet-induced obese C57BL/6 type 2 diabetes mouse model assessed as decrease in glucose excursion administered QD for 4 weeks by intravenous glucose tolerance test; type: functional, organism-based; conditions: C57BL6
Outline: (§2)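 Male C57BL6 mice kept on high fat diet dosed orally once daily with vehicle (dH2O) or compound at 30 to 100 mg/kg. Intravenous glucose tolerance test then run; plasma glucose excursion and plasma insulin AUC (0-120 min) calculated; n = 8 mice/group, mean ± SEM, p < 0.05 vs vehicle.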

[8] = system: Mus musculus; assay: Antidiabetic activity in high fat diet-induced obese C57BL/6 type 2 diabetes mouse model assessed as improvement of glucose uptake at 30 to 100 mg/kg, po administered QD for 4 weeks by intravenous glucose tolerance test; type: functional, organism-based; conditions: C57BL6; outline: as §2
[9] = Cmax in C57BL/6 mouse pancreas at 60 mg/kg; type: ADME, organism-based, C57BL6; set-up: dose 60 mg/kg; outline: as §1
[10] = AUC (0 to 24 hrs) in C57BL/6 mouse liver at 60 mg/kg; type: ADME, organism-based, C57BL6; set-up: time < 24 hr, dose 60 mg/kg; outline: as §1
[11] = Cmax in C57BL/6 mouse plasma at 60 mg/kg; type: ADME, organism-based, C57BL6; set-up: dose 60 mg/kg; outline: as §1
[12] = AUC (0 to 24 hrs) in C57BL/6 mouse pancreas at 60 mg/kg; type: ADME, organism-based, C57BL6; set-up: time < 24 hr, dose 60 mg/kg; outline: as §1
[13] = system: Mus musculus; assay: Antidiabetic activity in high fat diet-induced obese C57BL/6 type 2 diabetes mouse model assessed as improvement of insulin sensitivity at 30 to 100 mg/kg, po administered QD for 4 weeks by intravenous glucose tolerance test; type: functional, organism-based; conditions: C57BL6; outline: as §2
[14] = system: Mus musculus; assay: Antidiabetic activity in high fat diet-induced obese C57BL/6 type 2 diabetes mouse model assessed as increase in plasma insulin AUC at 100 mg/kg, po administered QD for 4 weeks by intravenous glucose tolerance test; type: functional, organism-based; set-up: dose 100 mg/kg; conditions: C57BL6; outline: as §2
[15] = Cmax in C57BL/6 mouse muscle at 60 mg/kg; type: ADME, organism-based, C57BL6, Muscle tissue; set-up: dose 60 mg/kg; outline: as §1
[16] = AUC (0 to 24 hrs) in C57BL/6 mouse muscle at 60 mg/kg; type: ADME, organism-based, C57BL6, Muscle tissue; set-up: time < 24 hr, dose 60 mg/kg; outline: as §1
[17] = Cmax in C57BL/6 mouse liver at 60 mg/kg; type: ADME, organism-based, C57BL6; set-up: dose 60 mg/kg; outline: as §1
[18] = system: Mus musculus; assay: Antidiabetic activity in high fat diet-induced obese C57BL/6 type 2 diabetes mouse model assessed as reduction of glucose output from liver at 30 to 100 mg/kg, po administered QD for 4 weeks by intravenous glucose tolerance test; type: functional, organism-based; conditions: C57BL6; outline: as §2
[19] = system: Mus musculus; assay: Antidiabetic activity in high fat diet-induced obese C57BL/6 type 2 diabetes mouse model assessed as increase in plasma insulin AUC at 30 mg/kg, po administered QD for 4 weeks by intravenous glucose tolerance test; type: functional, organism-based; set-up: dose 30 mg/kg; conditions: C57BL6; outline: as §2

Compound	Activity [1] [%]	logPm [2]	Activity [3] [%]	half-life [4] [min]	Activity [5] [nM]	AUC(0-t) at 24 h [6] [µM·h]	Activity [7]	Activity [8]	Cmax [9] [µM]	AUC(0-t) at 24 h [10] [µM·h]	Cmax [11] [µM]	AUC(0-t) at 24 h [12] [µM·h]	Activity [13]	Activity [14]	Cmax [15] [µM]	AUC(0-t) at 24 h [16] [µM·h]	Cmax [17] [µM]	Activity [18]	Activity [19]
COc1ccc2nc(NC(=O)C(CC3CCCC3)c3ccc(S(=O)(=O)N4CCNCC4)cc3)sc2n1.Cl (stereo not given)	22	-4.9	26	< 1.5	50														
COc1ccc2nc(NC(=O)[C@H](CC3CCCC3)c3ccc(S(=O)(=O)N4CCN(C)CC4)cc3)sc2n1					23	52.4	Dose-dependent effect	Active	218	511	4.3	3230	Active	inactive	34.6	167	44.5	Active	inactive
